Data reported in article PMC5625158 (Pharmacology Research & Perspectives, 2017).

Experiments:
liver and lung fibrosis = conditions: ref Henderson et al. 2013; cited from earlier work
obese ZSF1 rats [1] = assay: Renal function in obese ZSF1 rat diabetic nephropathy model; type: in vivo; conditions: for Urinary protein/creatinine ratio (UPCR): 28 weeks
obese ZSF1 rats [2] = assay: Kidney histology in ZSF1 rats; type: in vivo, rat
Procedure, shortened: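 At study end, both kidneys were formalin-fixed, paraffin-embedded and stained with H&E, PAS and Masson's trichrome for light microscopy. Tubular, interstitial, vascular and glomerular changes were graded 0–5 (normal to severe). Collagen deposition was graded 0–5 by blue-stained area size and intensity. Group sizes were n = 8 lean and n = 12 per obese group, with 28 weeks of diet dosing.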

human podocytes = assay: Podocyte cell viability; type: cell-based; conditions: 48 h treatment, unpublished data
αvβx integrins = assay: Thermal shift assay, αvβx integrins; type: binding; conditions: Fig. S1B
Procedure, shortened: (§1)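 Differential scanning fluorimetry was run on a real-time PCR instrument. Recombinant integrins (the α1β1–αIIbβ3 panel was recombinant human) were reconstituted in assay buffer with Sypro orange, and test compound was added at 20 µM. ΔTm was calculated against a DMSO control. Runs were in triplicate across three independent experiments.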

[3] = test system: Human primary kidney fibroblasts (HPKF); assay: Kidney fibroblast fibrosis assay; type: cell-based
Procedure, shortened: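 Primary human kidney fibroblasts were grown on collagen I-coated plates at 37°C in 5% CO2 and serum-starved overnight. They were then given various concentrations of test compound for 24 h. In TGF-β arms, compound was added 1 h before recombinant human TGF-β1 (5 ng/mL final, 24 h). Marker mRNA was measured by RNA extraction, reverse transcription and real-time PCR.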

[4] = test system: α1β1, α2β1, α3β1, α4β1, α6β1, α9β1, α10β1, α11β1, and αIIbβ3 integrins; assay: Thermal shift assay; type: binding, Human; conditions: Twenty μM MK‐0429
Procedure, shortened: as §1

[5] = test system: postmenopausal women with osteoporosis; conditions: cited from earlier work
[6] = Body weight, food and water intake in ZSF1 rats; type: in vivo, rat; conditions: data not shown
Procedure, shortened: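 Male obese ZSF1 rats received the test compound in a medicated chow diet from 16 weeks of age for 28 weeks. Before each collection they were acclimated for at least 3 days to single housing in metabolic cages. Body weight and food and water consumption were recorded at every urine and blood collection, at weeks −2, 1, 2, 4, 6, 8, 12, 16, 21, 24 and 28.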

platelet aggregation = conditions: ref Hutchinson et al. 2003; cited from earlier work
[7] = test system: men with hormone‐refractory prostate cancer and bone metastases; conditions: ref Rosenthal et al. 2010; cited from earlier work
obese ZSF1 rats [8] = assay: Kidney fibrosis marker gene expression by RT-PCR in ZSF1 rats; type: in vivo, rat; conditions: dose not given
Procedure, shortened: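 Kidney cortex was snap-frozen, homogenized in TRIzol and column-purified for RNA. A 2 µg RNA sample was reverse-transcribed, and rat TaqMan probes were used for qPCR. Ct values were normalized to the geomean of POLR2A and B2M and quantified by the 2^-ΔΔCT method relative to the obese vehicle group. Treatment was in diet for 28 weeks (n = 12 per obese group).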

obese ZSF1 rats [9] = assay: Kidney collagen I and III protein by immunohistochemistry in ZSF1 rats; type: in vivo, rat; conditions: 400 mg/kg/day, versus obese vehicle
Procedure, shortened: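 Kidneys were taken at study end, formalin-fixed and paraffin-embedded, then deparaffinized and rehydrated. Sections were stained with rabbit polyclonal anti-collagen I (2 ug/mL) or anti-collagen III (3 ug/mL), developed with an HRP-polymer kit and counterstained with hematoxylin. Whole slides were scanned at 20x, and positive stain area was quantified by a colour-deconvolution algorithm. Dosing was in diet for 28 weeks.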

[10] = test system: osteoplastic bone resorption; conditions: ref Hutchinson et al. 2003; cited from earlier work
αvβ3 = αvβ3 (Homo sapiens, UniProt P05106+P06756); conditions: ref Hutchinson et al. 2003; cited from earlier work
Sequence of αvβ3 (P06756 31-992 limits assumed): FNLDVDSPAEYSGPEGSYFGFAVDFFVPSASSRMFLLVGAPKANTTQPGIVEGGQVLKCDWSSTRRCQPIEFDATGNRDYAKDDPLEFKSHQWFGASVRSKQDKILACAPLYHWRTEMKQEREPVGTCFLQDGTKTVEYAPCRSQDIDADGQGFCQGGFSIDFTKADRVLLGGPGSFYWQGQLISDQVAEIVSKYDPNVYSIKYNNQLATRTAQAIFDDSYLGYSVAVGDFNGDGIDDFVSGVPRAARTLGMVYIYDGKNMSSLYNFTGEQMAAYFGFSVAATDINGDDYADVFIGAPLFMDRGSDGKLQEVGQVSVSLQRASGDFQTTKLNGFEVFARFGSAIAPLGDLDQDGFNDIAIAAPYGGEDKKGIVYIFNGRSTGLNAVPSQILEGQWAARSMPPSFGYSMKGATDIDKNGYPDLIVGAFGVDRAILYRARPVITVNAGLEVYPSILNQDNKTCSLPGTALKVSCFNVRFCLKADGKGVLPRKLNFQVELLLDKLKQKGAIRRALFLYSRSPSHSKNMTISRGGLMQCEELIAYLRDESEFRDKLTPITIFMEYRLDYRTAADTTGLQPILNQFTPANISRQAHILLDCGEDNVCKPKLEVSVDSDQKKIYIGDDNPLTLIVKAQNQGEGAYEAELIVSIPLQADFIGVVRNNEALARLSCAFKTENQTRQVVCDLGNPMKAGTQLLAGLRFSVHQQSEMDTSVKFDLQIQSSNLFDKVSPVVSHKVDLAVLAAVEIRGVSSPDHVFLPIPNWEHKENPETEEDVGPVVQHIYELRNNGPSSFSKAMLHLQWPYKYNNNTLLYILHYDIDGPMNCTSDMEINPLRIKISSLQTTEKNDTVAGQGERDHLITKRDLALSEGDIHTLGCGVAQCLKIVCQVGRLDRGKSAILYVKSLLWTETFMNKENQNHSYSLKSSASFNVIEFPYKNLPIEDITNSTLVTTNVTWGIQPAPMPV
Sequence of αvβ3 (P05106 27-718 limits assumed): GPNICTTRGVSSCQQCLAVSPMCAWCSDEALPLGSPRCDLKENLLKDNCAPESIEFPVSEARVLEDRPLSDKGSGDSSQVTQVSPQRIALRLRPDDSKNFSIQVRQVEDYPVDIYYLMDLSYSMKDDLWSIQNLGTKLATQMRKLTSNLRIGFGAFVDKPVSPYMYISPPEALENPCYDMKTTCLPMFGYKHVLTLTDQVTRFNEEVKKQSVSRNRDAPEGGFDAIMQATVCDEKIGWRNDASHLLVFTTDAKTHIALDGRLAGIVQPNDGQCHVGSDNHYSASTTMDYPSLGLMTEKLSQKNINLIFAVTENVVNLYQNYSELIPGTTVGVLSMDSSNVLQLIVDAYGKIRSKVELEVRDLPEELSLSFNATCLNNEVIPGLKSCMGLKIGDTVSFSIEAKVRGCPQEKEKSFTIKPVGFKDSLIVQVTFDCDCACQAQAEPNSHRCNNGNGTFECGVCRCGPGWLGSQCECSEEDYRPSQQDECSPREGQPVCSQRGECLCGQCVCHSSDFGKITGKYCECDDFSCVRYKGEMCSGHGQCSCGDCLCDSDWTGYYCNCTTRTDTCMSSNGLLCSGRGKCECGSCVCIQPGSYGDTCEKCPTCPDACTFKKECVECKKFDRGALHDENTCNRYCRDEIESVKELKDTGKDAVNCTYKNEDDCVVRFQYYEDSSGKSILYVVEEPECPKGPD

CC(C)(C)c1cc(Br)cc([C@H](CC(=O)O)NC(=O)CNC(=O)c2cc(O)cc(NC3=NCC(O)CN3)c2)c1 (some centres unmarked) [CWHM12]
Liver and lung fibrosis (liver and lung fibrosis): attenuated

CCOC(=O)[C@H](CCc1ccccc1)N[C@@H](C)C(=O)N1CCC[C@H]1C(=O)O [Enalapril, enalapril]
Urinary protein/creatinine ratio (UPCR) (obese ZSF1 rats [1]; 10 mg/kg/day in diet): significantly decreased
Glomerular filtration rate (GFR) (obese ZSF1 rats [1]; enalapril 10 mg/kg/day in diet): improvement
Kidney fibrosis score (Masson's trichrome) (obese ZSF1 rats [2]; 10 mg/kg/day, 28 weeks, versus obese vehicle): significantly decreased

COc1ccc([C@H](CC(=O)O)N2CCN(CCCc3ccc4c(n3)NCCC4)C2=O)cn1 [MK‐0429]
Effect on cell viability (human podocytes): without affecting cell viability
Shift of melting temperatures of αvβx integrins (αvβx integrins): dramatic shift
Urinary protein/creatinine ratio (UPCR) (obese ZSF1 rats [1]; 400 mg/kg/day in diet): significantly later onset in its effects to reduce
Glomerular injury score (obese ZSF1 rats [2]; 0–5 scale, data not shown): no significant effect
Tubular injury score (obese ZSF1 rats [2]; 0–5 scale, data not shown): no significant effect
Expression of Collagen type I alpha‐1 chain (Col IA1) ([3]; HPKF ± TGF‐β): partially inhibited
Expression of connective tissue growth factor (CTGF) ([3]; HPKF ± TGF‐β): strongly suppressed
Expression of α‐smooth muscle actin (αSMA) ([3]; HPKF ± TGF‐β): partially inhibited
IC50 ([3]; read-out: Inhibition of PAI‐1 gene expression IC50, HPKF, absence of TGF‐β, 24 h): 56.5 nM
Binding to other integrins (thermal shift assay) [4]: does not bind and No
Bone mineral density at spine and hip (multiple endpoints) ([5]; phase II, postmenopausal women with osteoporosis, ref Murphy et al. 2005): improvement
Tolerability in Phase II trials ([5]; ref Hutchinson et al. 2003, Coleman et al. 2004, Murphy et al. 2005, Rosenthal et al. 2010): well tolerated
Body weight [6]: no significant effects
Food intake [6]: no significant effects
Water intake [6]: no significant effects
Activity in platelet aggregation assay (platelet aggregation): inactive
Bone turnover [7]: significantly reduced
αSMA mRNA expression, kidney (obese ZSF1 rats [8]): significantly decreased
Decrease of Type I collagen positive stain (% of area), kidney IHC (obese ZSF1 rats [9]): significantly decreased
Decrease of Type III collagen positive stain (% of area), kidney IHC (obese ZSF1 rats [9]): significantly decreased
Osteoplastic bone resorption [10]: inhibits
αvβ3 ligand binding (αvβ3): inhibits
